The results in this text go back to ChEMBL document CHEMBL1155479, “Highly potent, non-basic 5-HT6 ligands. Site mutagenesis evidence for a second binding mode at 5-HT6 for antagonism” (Bioorg Med Chem Lett, 2010).

The target in experiment [1] is 5-hydroxytryptamine receptor 6 (Homo sapiens, UniProt P50406). The experiment is described as follows: Displacement of [3H]LSD form human recombinant 5HT6 receptor. Put shortly: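 Membranes prepared from cells engineered to recombinantly express human 5-HT6 receptors; competitive radioligand binding with [3H]LSD; affinity reported as pKi (−log M).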
Sequence of 5-hydroxytryptamine receptor 6 (P50406 whole entry): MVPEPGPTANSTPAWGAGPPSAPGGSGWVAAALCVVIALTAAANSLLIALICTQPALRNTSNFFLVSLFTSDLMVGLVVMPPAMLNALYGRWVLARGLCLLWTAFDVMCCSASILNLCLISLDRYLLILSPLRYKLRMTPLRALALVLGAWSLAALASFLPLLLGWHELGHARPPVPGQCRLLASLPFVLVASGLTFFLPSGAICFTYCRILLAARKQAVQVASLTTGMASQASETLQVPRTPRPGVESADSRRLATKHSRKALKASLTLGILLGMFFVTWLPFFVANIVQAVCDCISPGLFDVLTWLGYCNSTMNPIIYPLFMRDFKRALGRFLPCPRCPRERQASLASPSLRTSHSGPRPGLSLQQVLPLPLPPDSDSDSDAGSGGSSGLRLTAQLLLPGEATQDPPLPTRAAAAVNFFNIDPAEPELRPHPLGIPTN
A general note: In a radioligand displacement assay an active substance lowers the binding of a labelled ligand.

A short description of experiment [2]: Inhibition of CYP450. The experiment is classed as ADME.
The target of the next experiment is Cytochrome P450 2D6 (Homo sapiens, UniProt P10635). The experiment is described as follows: Inhibition of CYP2D6. The experiment is classed as ADME.
Sequence of Cytochrome P450 2D6 (P10635 whole entry): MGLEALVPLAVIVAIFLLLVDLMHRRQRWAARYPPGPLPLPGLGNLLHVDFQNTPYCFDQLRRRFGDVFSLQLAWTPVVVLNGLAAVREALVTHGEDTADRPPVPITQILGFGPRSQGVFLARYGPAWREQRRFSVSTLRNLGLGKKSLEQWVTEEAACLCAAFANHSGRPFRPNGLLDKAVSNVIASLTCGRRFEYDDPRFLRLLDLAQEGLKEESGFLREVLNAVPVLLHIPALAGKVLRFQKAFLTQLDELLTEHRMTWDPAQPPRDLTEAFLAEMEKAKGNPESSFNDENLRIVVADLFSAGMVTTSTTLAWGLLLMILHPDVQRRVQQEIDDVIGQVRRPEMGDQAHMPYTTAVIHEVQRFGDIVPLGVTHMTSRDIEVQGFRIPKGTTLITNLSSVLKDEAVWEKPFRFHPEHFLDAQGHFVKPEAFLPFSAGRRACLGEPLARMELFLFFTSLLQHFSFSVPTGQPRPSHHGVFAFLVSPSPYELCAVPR

What is called Ki is a dissociation constant, usually derived from enzyme kinetics or from competition with a known ligand. As to `CNC(=O)NC[C@@H]1CCCc2cc(S(=O)(=O)c3cccc(F)c3)ccc21`, in experiment [1], the Ki is 0.398 nM.

Take `CN(C)C(=O)NC[C@@H]1CCCc2cc(S(=O)(=O)c3cccc(F)c3)ccc21`: the Ki in experiment [1] was 2.51 nM.

The IC50 is the concentration that gives 50% inhibition. Read a low IC50 as higher potency. As for `CC(=O)NC[C@@H]1CCCc2cc(S(=O)(=O)c3ccccc3)cc(F)c21`, the Ki in experiment [1] is 0.316 nM. Also, the IC50 in experiment [2] was above 15000 nM.

Turning to `CN(C)S(=O)(=O)NC[C@@H]1CCCc2cc(S(=O)(=O)c3cccc(F)c3)ccc21`, the Ki in experiment [1] is 2 nM.

For the molecule `O=S(=O)(c1cccc(F)c1)c1ccc2c(c1)CCC[C@H]2CNS(=O)(=O)C(F)(F)F`, in experiment [1], the Ki was 31.6 nM.

For the molecule `N=C(N)NC(=O)C[C@@H]1CCCc2cc(S(=O)(=O)c3cccc(F)c3)ccc21`, the Ki in experiment [1] was 0.631 nM.

For `CC(C)(O)C(=O)NC[C@@H]1CCCc2cc(S(=O)(=O)c3cccc(F)c3)ccc21`, in experiment [1], the Ki was 2 nM.

`CS(=O)(=O)NC[C@@H]1CCCc2cc(S(=O)(=O)c3cccc(F)c3)ccc21`: the inhibition constant (Ki) in experiment [1] is 0.2 nM.

Regarding `CN(C[C@@H]1CCCc2cc(S(=O)(=O)c3cccc(F)c3)ccc21)S(C)(=O)=O`, the Ki in experiment [1] was 0.398 nM.

With `CC(=O)NC[C@@H]1CCCc2cc(S(=O)(=O)c3cccc(F)c3)ccc21`, the Ki in experiment [1] is 0.126 nM.

Take `CN(C)CC(=O)NC[C@@H]1CCCc2cc(S(=O)(=O)c3cccc(F)c3)ccc21`: in experiment [1], the Ki was 0.398 nM.

As to `O=C1CN(C[C@@H]2CCCc3cc(S(=O)(=O)c4cccc(F)c4)ccc32)CCN1`, the Ki in experiment [1] was 6.31 nM.

As for `O=S(=O)(c1cccc(F)c1)c1cc(F)c2c(c1)CCC[C@H]2CNCCO`, in experiment [1], the Ki was 0.158 nM.

On to `COCC(=O)NC[C@@H]1CCCc2cc(S(=O)(=O)c3cccc(F)c3)ccc21`, for which, in experiment [1], the Ki was 0.794 nM.

With `CC(C)(C)C(=O)NC[C@@H]1CCCc2cc(S(=O)(=O)c3cccc(F)c3)ccc21`, in experiment [1], the inhibition constant Ki is 3.98 nM.

As for `NC(=O)NC[C@@H]1CCCc2cc(S(=O)(=O)c3cccc(F)c3)cc(F)c21`, the Ki in experiment [1] is 0.2 nM.

Take `O=C(CO)NC[C@@H]1CCCc2cc(S(=O)(=O)c3cccc(F)c3)cc(F)c21`: the Ki in experiment [1] is 0.251 nM.

For `NS(=O)(=O)NC[C@@H]1CCCc2cc(S(=O)(=O)c3cccc(F)c3)ccc21`, the inhibitory constant (Ki) in experiment [1] is 0.126 nM.

In the case of `NC[C@@H]1CCCc2cc(S(=O)(=O)c3cncs3)ccc21`, the Ki in experiment [1] is 0.794 nM.

For the molecule `NC[C@@H]1CCCc2cc(S(=O)(=O)c3c[nH]c4ccccc34)ccc21`, the Ki in experiment [1] was 0.0501 nM.

`COC(=O)NC[C@@H]1CCCc2cc(S(=O)(=O)c3cccc(F)c3)ccc21`: in experiment [1], the Ki was 1.58 nM.

As for `CC(=O)N(C)C[C@@H]1CCCc2cc(S(=O)(=O)c3cccc(F)c3)ccc21`, in experiment [1], the inhibitory constant (Ki) is 1.58 nM.

Regarding `CNC(=O)CNC[C@@H]1CCCc2cc(S(=O)(=O)c3cccc(F)c3)ccc21`, the Ki in experiment [1] was 1 nM.

On to `O=S(=O)(c1cccc(F)c1)c1ccc2c(c1)CCC[C@H]2CNCCO`, for which the Ki in experiment [1] was 0.126 nM.

Consider `COCCNC[C@@H]1CCCc2cc(S(=O)(=O)c3cccc(F)c3)ccc21`, for which the Ki in experiment [1] was 0.251 nM.

On to `CNCC1CCCc2cc(S(=O)(=O)c3ccccc3)ccc21` (stereo unspecified), for which, in experiment [1], the inhibition constant Ki is 0.316 nM.

As for `O=S(=O)(c1ccccc1)c1ccc2c(c1)CCCC2CNc1ncccn1` (stereo unspecified), the Ki in experiment [1] was 25.1 nM.

For the molecule `CS(=O)(=O)c1cccc(S(=O)(=O)c2ccc3c(c2)CCC[C@H]3CN)c1`, in experiment [1], the Ki was 3.98 nM.

`O=C(CO)NC[C@@H]1CCCc2cc(S(=O)(=O)c3cccc(F)c3)ccc21`: in experiment [1], the Ki was 0.1 nM.

Turning to `N#Cc1cccc(S(=O)(=O)c2ccc3c(c2)CCC[C@H]3CN)c1`, in experiment [1], the Ki was 0.501 nM.

As to `NC[C@@H]1CCCc2cc(S(=O)(=O)c3cc[nH]c3)ccc21`, in experiment [1], the Ki is 0.316 nM.

As to `O=C(NC[C@@H]1CCCc2cc(S(=O)(=O)c3cccc(F)c3)ccc21)c1ncc[nH]1`, in experiment [1], the inhibition constant Ki was 15.8 nM.

Take `CN(C)CC1CCCc2cc(S(=O)(=O)c3ccccc3)ccc21` (stereo unspecified): the Ki in experiment [1] is 0.0631 nM.

In the case of `CNCC(=O)NC[C@@H]1CCCc2cc(S(=O)(=O)c3cccc(F)c3)ccc21`, in experiment [1], the inhibition constant Ki was 0.158 nM.

As for `CNC[C@@H]1CCCc2cc(S(=O)(=O)c3cc[nH]c3)ccc21`, in experiment [1], the Ki was 0.158 nM.

For the molecule `Cn1ccc(S(=O)(=O)c2ccc3c(c2)CCC[C@H]3CN)c1`, the inhibition constant (Ki) in experiment [1] was 7.94 nM.

In the case of `NC[C@@H]1CCCc2cc(S(=O)(=O)c3cn[nH]c3)ccc21`, the Ki in experiment [1] is 2 nM.

Turning to `O=C(NC[C@@H]1CCCc2cc(S(=O)(=O)c3cccc(F)c3)ccc21)[C@H]1CCCN1`, the inhibitory constant (Ki) in experiment [1] was 0.631 nM.

As for `O=S(=O)(c1cccc(F)c1)c1ccc2c(c1)CCC[C@H]2CN1CC(O)C1`, the Ki in experiment [1] is 0.1 nM.

Turning to `CN(C[C@@H]1CCCc2cc(S(=O)(=O)c3cccc(F)c3)ccc21)C(N)=O`, the Ki in experiment [1] was 39.8 nM.

Consider `O=S(=O)(c1cccc(F)c1)c1ccc2c(c1)CCC[C@H]2CN1CCCS1(=O)=O`, for which the Ki in experiment [1] was 31.6 nM.

Turning to `N=C(N)NCC1CCCc2cc(S(=O)(=O)c3ccccc3)ccc21` (stereo unspecified), the Ki in experiment [1] was 0.158 nM. Further, the IC50 against Cytochrome P450 2D6 was below 50 nM.

Regarding `CC(=N)NCC1CCCc2cc(S(=O)(=O)c3ccccc3)ccc21` (stereo unspecified), in experiment [1], the Ki is 0.631 nM.

Consider `O=C1CN=C(NC[C@@H]2CCCc3cc(S(=O)(=O)c4cccc(F)c4)ccc32)N1`, for which the Ki in experiment [1] is 0.1 nM.

`O=C(NC[C@@H]1CCCc2cc(S(=O)(=O)c3cccc(F)c3)ccc21)c1ccc[nH]1`: in experiment [1], the inhibition constant Ki is 5.01 nM.

Take `NC[C@@H]1CCCc2cc(S(=O)(=O)c3cc(F)cc4[nH]cnc34)ccc21`: the Ki in experiment [1] was 5.01 nM.

As for `NC(=O)CNC[C@@H]1CCCc2cc(S(=O)(=O)c3cccc(F)c3)ccc21`, in experiment [1], the inhibition constant (Ki) is 0.1 nM.

On to `CN(CC(N)=O)C[C@@H]1CCCc2cc(S(=O)(=O)c3cccc(F)c3)ccc21`, for which the Ki in experiment [1] is 1.26 nM.

For the molecule `NC[C@@H]1CCCc2cc(S(=O)(=O)c3ccccc3)ccc21`, in experiment [1], the Ki is 0.158 nM.

As for `NC[C@@H]1CCCc2cc(S(=O)(=O)c3cccc(O)c3)ccc21`, the inhibition constant (Ki) in experiment [1] was 0.251 nM.

Consider `COc1cccc(S(=O)(=O)c2ccc3c(c2)CCC[C@H]3CN)c1`, for which, in experiment [1], the Ki was 0.398 nM.

As to `NC[C@@H]1CCCc2cc(S(=O)(=O)c3cccc(F)c3)ccc21`, the Ki in experiment [1] was 0.0794 nM.

`O=S(=O)(O)CCCNC[C@@H]1CCCc2cc(S(=O)(=O)c3cccc(F)c3)ccc21`: in experiment [1], the inhibition constant (Ki) was 1.26 nM.

`NCC(=O)NC[C@@H]1CCCc2cc(S(=O)(=O)c3cccc(F)c3)ccc21`: the inhibitory constant (Ki) in experiment [1] is 0.316 nM.

As to `NC[C@@H]1CCCc2cc(S(=O)(=O)Cc3ccccc3)ccc21`, in experiment [1], the Ki was 158 nM.

Take `NC[C@@H]1CCCc2cc(S(=O)(=O)C3CCCCC3)ccc21`: the Ki in experiment [1] is above 1000 nM.

Take `CN(C[C@@H]1CCCc2cc(S(=O)(=O)c3cccc(F)c3)ccc21)S(N)(=O)=O`: the Ki in experiment [1] was 3.98 nM.

For the molecule `CNS(=O)(=O)NC[C@@H]1CCCc2cc(S(=O)(=O)c3cccc(F)c3)ccc21`, the Ki in experiment [1] is 1 nM.

For the molecule `NC(=O)NC[C@@H]1CCCc2cc(S(=O)(=O)c3cccc(F)c3)ccc21` [LANDIPIRDINE], in experiment [1], the Ki is 0.2 nM.
